# Laboratory results: ChEMBL document CHEMBL1137692, “Synthesis and antimicrobial activity of new 1-alkyl/cyclohexyl-3,3-diaryl-1'-methylspiro[azetidine-2,3'-indoline]-2',4-diones” (2009)
# Activity calls are given as the source filed them. The rule behind the calls is not given here.
# Columns and labels:
# Bacillus subtilis [1] = assay: Antibacterial activity against Bacillus subtilis at 100 ug/mL by bioautographic agar overlay method; format: functional, organism-based
# Staphylococcus aureus [2] = assay: Antibacterial activity against Staphylococcus aureus at 100 ug/mL by bioautographic agar overlay method; format: functional, organism-based
# Escherichia coli = assay: Antibacterial activity against Escherichia coli by bioautographic agar overlay method; format: functional
# In short: (§1)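 Nutrient agar inoculated with the pure microbial culture was poured over the plates, which were incubated appropriately. Bacterial or fungal growth inhibition was scored by bioautography.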
# Pseudomonas aeruginosa = assay: Antibacterial activity against Pseudomonas aeruginosa by bioautographic agar overlay method; format: functional; in short: as §1
# Candida albicans [3] = assay: Antifungal activity against Candida albicans at 100 ug/mL by bioautographic agar overlay method; format: functional, organism-based
# Saccharomyces cerevisiae = assay: Antifungal activity against Saccharomyces cerevisiae by bioautographic agar overlay method; format: functional; in short: as §1
# Candida albicans [4] = assay: Antifungal activity against Candida albicans by bioautographic agar overlay method
# Staphylococcus aureus [5] = assay: Antibacterial activity against Staphylococcus aureus by bioautographic agar overlay method; format: functional; in short: as §1
# Bacillus subtilis [6] = assay: Antibacterial activity against Bacillus subtilis by bioautographic agar overlay method; format: functional; in short: as §1
SMILES,MIC (Escherichia coli),MIC (Pseudomonas aeruginosa),MIC (Saccharomyces cerevisiae),MIC (Candida albicans [4]),MIC (Staphylococcus aureus [5]),MIC (Bacillus subtilis [6]),Activity (Bacillus subtilis [1]),Activity (Staphylococcus aureus [2]),Activity (Candida albicans [3])
Cc1ccc(C2(c3ccc(C)cc3)C(=O)N(C(C)c3ccccc3)C23C(=O)N(C)c2ccccc23)cc1 (stereo unspecified),–,–,–,–,–,–,inactive,inactive,inactive
CN1C(=O)C2(c3ccccc31)N(C(c1ccccc1)c1ccccc1)C(=O)C2(c1ccccc1)c1ccccc1 (stereo unspecified),–,–,10 µg/mL,–,–,–,inactive,inactive,inactive
Clc1ccc(COC(Cn2ccnc2)c2ccc(Cl)cc2Cl)c(Cl)c1 (stereo unspecified) [MICONAZOLE],–,–,0.1 µg/mL,0.1 µg/mL,–,–,–,–,–
CN1C(=O)C2(c3ccccc31)N(C1CCCCC1)C(=O)C2(c1ccccc1)c1ccccc1 (stereo unspecified),100 µg/mL,–,–,–,–,–,inactive,inactive,inactive
Cc1ccc(C2(c3ccc(C)cc3)C(=O)N(C(c3ccccc3)c3ccccc3)C23C(=O)N(C)c2ccccc23)cc1 (stereo unspecified),–,–,100 µg/mL,–,–,–,inactive,inactive,inactive
O=C(N[C@H](CO)[C@H](O)c1ccc([N+](=O)[O-])cc1)C(Cl)Cl [CHLORAMPHENICOL],0.1 µg/mL,–,–,–,0.1 µg/mL,0.1 µg/mL,–,–,–
CC(c1ccccc1)N1C(=O)C(c2ccccc2)(c2ccccc2)C12C(=O)N(C)c1ccccc12 (stereo unspecified),–,–,–,–,–,–,inactive,inactive,inactive

# Further lines, with some results ahead:
MIC (Escherichia coli),MIC (Pseudomonas aeruginosa),MIC (Saccharomyces cerevisiae),MIC (Candida albicans [4]),MIC (Staphylococcus aureus [5]),MIC (Bacillus subtilis [6]),SMILES,Activity (Bacillus subtilis [1]),Activity (Staphylococcus aureus [2]),Activity (Candida albicans [3])
10 µg/mL,50 µg/mL,50 µg/mL,–,–,–,Cc1ccc(C2(c3ccc(C)cc3)C(=O)N(C(C)C)C23C(=O)N(C)c2ccccc23)cc1 (stereo unspecified),inactive,inactive,inactive
50 µg/mL,–,50 µg/mL,–,–,–,COc1ccc(C2(c3ccc(OC)cc3)C(=O)N(C(c3ccccc3)c3ccccc3)C23C(=O)N(C)c2ccccc23)cc1 (stereo unspecified),inactive,inactive,inactive
–,–,50 µg/mL,–,–,–,COc1ccc(C2(c3ccc(OC)cc3)C(=O)N(C(C)C)C23C(=O)N(C)c2ccccc23)cc1 (stereo unspecified),inactive,inactive,inactive
100 µg/mL,–,–,–,–,–,Cc1ccc(C2(c3ccc(C)cc3)C(=O)N(C3CCCCC3)C23C(=O)N(C)c2ccccc23)cc1 (stereo unspecified),inactive,inactive,inactive
–,–,50 µg/mL,–,–,–,CC(C)N1C(=O)C(c2ccccc2)(c2ccccc2)C12C(=O)N(C)c1ccccc12 (stereo unspecified),inactive,inactive,inactive
